Results: ChEMBL document CHEMBL2040744, “Phenanthrene derivatives from Cymbidium Great Flower Marie Laurencin and their biological activities” (J Nat Prod, 2012)
In brackets after ≈: the same amount, converted by molar mass.

What follows are molecules tested on Klebsiella pneumoniae (assay: Antibacterial activity against Klebsiella pneumoniae NBRC 3512 after overnight incubation by microdilution method). Details: not given.
Assay type: functional
In short: (§1)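 Broth microdilution MIC. Strains were first grown on YP agar (1% polypeptone, 0.2% yeast extract, 0.1% MgSO4·7H2O, 6% agar) for 12 h, B. subtilis at 37 °C and K. pneumoniae at 27 °C. Samples came from a 10 mg/mL DMSO stock, serially diluted in 96-well plates of strain in YP medium, then incubated overnight at 37 °C. Ampicillin served as reference.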

Compound | MIC [µM]
CC1(C)S[C@@H]2[C@H](NC(=O)[C@H](N)c3ccccc3)C(=O)N2[C@H]1C(=O)O [AMPICILLIN] | 107 (≈ 37.5 µg/mL)
COc1cc2ccc3cccc(O)c3c2c(OC)c1O [BULBOPHYLLANTHRIN] | 185 (≈ 50.1 µg/mL)

The molecules below were run on HL-60 (assay: Cytotoxicity against human HL60 cells after 72 hrs by WST8 assay). Details: HL-60, 72 h.
Assay type: functional, cell-based
In short: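 HL-60 cells were kept in RPMI-1640 with 10% FBS at 37 °C under 5% CO2. Cells were seeded at 5 × 10^3 per well and preincubated 2 h, then exposed to compound in medium for 72 h. WST-8 was added for a further 3 h, and formazan absorbance was read at 450 nm to give IC50.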

Compound | IC50 [µM]
COc1c(O)c2c(c(OC)c1O)-c1c(O)cccc1CC2 [MARYLAURENCINOLS B] | 174
COc1cc2c(c(O[C@@H]3O[C@H](CO)[C@@H](O)[C@H](O)[C@H]3O)c1O)-c1c(O)cccc1CC2 [MARYLAURENCINOSIDE A] | 52.4
COc1cc2ccc3cccc(O)c3c2c(OC)c1O [BULBOPHYLLANTHRIN] | 52.4
COc1cc2ccc3cc(O)ccc3c2c(OC)c1O | 34.2
COc1ccc2c(c1)CCc1cc(OC)c(O)c(OC)c1-2 | 31.8
COc1cc2ccc3c(OC)c(O)ccc3c2c(OC)c1O | 103
COc1c(O)cc2c(c1OC)-c1ccc(O)cc1CC2 [ERIANTHRIDIN] | 44.6
COc1ccc2c(ccc3cc(OC)c(O)c(OC)c32)c1 | 19.3
CO[C@@]12[C@H](COC(N)=O)C3=C(C(=O)C(C)=C(N)C3=O)N1C[C@@H]1N[C@@H]12 [MITOMYCIN] | 0.1
COC1=CC(=O)C2=C(CCc3cccc(O)c32)C1=O [EPHEMERANTHOQUINONE B] | 2.8
COc1cc2c(c(OC)c1O)-c1c(O)cccc1CC2 [MARYLAURENCINOLS A] | 96.8

These molecules were tested on Bacillus subtilis (assay: Antibacterial activity against Bacillus subtilis NBRC 3134 after overnight incubation by microdilution method). Details: not given.
Assay type: functional
In short: as §1

MIC [µM] | Compound
65.1 (≈ 18.8 µg/mL) | COc1c(O)c2c(c(OC)c1O)-c1c(O)cccc1CC2 [MARYLAURENCINOLS B]
0.36 (≈ 0.126 µg/mL) | CC1(C)S[C@@H]2[C@H](NC(=O)[C@H](N)c3ccccc3)C(=O)N2[C@H]1C(=O)O [AMPICILLIN]
52.8 (≈ 15 µg/mL) | COc1ccc2c(ccc3cc(OC)c(O)c(OC)c32)c1
4.88 (≈ 1.25 µg/mL) | COC1=CC(=O)C2=C(CCc3cccc(O)c32)C1=O [EPHEMERANTHOQUINONE B]

Compound | MIC [µM]
COc1cc2ccc3cccc(O)c3c2c(OC)c1O [BULBOPHYLLANTHRIN] | 185 (≈ 50.1 µg/mL)
COc1cc2ccc3cc(O)ccc3c2c(OC)c1O | 185 (≈ 50.1 µg/mL)
COc1cc2ccc3c(OC)c(O)ccc3c2c(OC)c1O | 250 (≈ 75.1 µg/mL)
